Assay [1] can be described thus: In vitro alpha-1 adrenergic receptor binding affinity was determined on calf frontal cortex membrane preparation. The class given is tissue-based, Bos taurus. In a few lines: (§1)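 Calf frontal cortex membranes (0.5 mg protein/mL) incubated 40 min at 25 °C with 0.5 nM [3H]prazosin in 50 mM phosphate buffer with 10 mM MgCl2. Competitors at 10^-9 to 10^-4 M. Nonspecific binding set with 10 µM phentolamine. Stopped by rapid vacuum filtration through glass fibre filters, then washed three times with ice-cold buffer. Ki reported.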

In assay [2] the test system is Rattus norvegicus. Briefly: Effect at 25 mg/kg, ip, on mean arterial blood pressure in anesthetized spontaneously hypertensive rats; lethal at 12.5 mg; toxic at 5 mg; inactive at 0.5 mg. The class given is functional, organism-based. Details: dose 25 mg/kg.
Assay [3] is described as follows: In vitro alpha-2 adrenergic receptor binding affinity was determined on calf frontal cortex membrane preparation. The class given is tissue-based, Bos taurus.
In assay [4] the target is imidazoline I2 binding site (Oryctolagus cuniculus). Briefly: In vitro binding affinity determined against imidazoline receptor I-2 using rabbit kidney preparation.
Assay [5] relates to Rattus norvegicus. Kind of assay: Effect after 100 mg/kg, po, on mean arterial blood pressure in conscious spontaneously hypertensive rats. The class given is functional. In a few lines:
(§2)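 Studied conscious 24 h after surgery. Dosed by oral gavage after ≥40 min stabilisation, n=6/group. Vehicle 0.5% carboxymethylcellulose, 5 mL/kg. MAP and HR recorded over 24 h. Output is the maximal change from baseline (mmHg, bpm, %). Repeated-measures ANOVA with Dunnett's tests.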

The test system of assay [6] is Rattus norvegicus. Briefly: Effect (25 mg/kg ip) on mean arterial blood pressure in anesthetized spontaneously hypertensive rats. The class given is functional. In a few lines: (§3)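 Adult male SHR anaesthetised with sodium pentobarbital 50 mg/kg ip, left carotid catheter filled with heparinised saline. BP and HR (HR from pulse pressure) stabilised ≥40 min before a single ip dose, n=6/group. Vehicle 0.5% carboxymethylcellulose in water, 2.5 mL/kg. Recorded over 90 min. Output is the maximal change in MAP (mmHg) and HR (bpm) from pre-dose baseline, also as %. Repeated-measures ANOVA with Dunnett's tests.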

Assay [7] has as its system Rattus norvegicus. Briefly: Effect after 30 mg/kg, po, on heart rate in conscious spontaneously hypertensive rats. The class given is functional. In a few lines:
as §2

Assay [8] concerns Rattus norvegicus. Briefly: Effect at (25 mg/kg, ip) on heart rate in anesthetized spontaneously hypertensive rats. The class given is functional. In a few lines: as §3
Assay [9] deals with Rattus norvegicus. Kind of assay: Effect after 100 mg/kg, po, on heart rate in conscious spontaneously hypertensive rats. The class given is functional. In a few lines:
as §2

The test system of assay [10] is Rattus norvegicus. Kind of assay: Effect (25 mg/kg ip) on heart rate in anesthetized spontaneously hypertensive rats. The class given is functional. In a few lines:
as §3

The test system of assay [11] is Rattus norvegicus. Kind of assay: Effect after 10 mg/kg, po, on mean arterial blood pressure in conscious spontaneously hypertensive rats. The class given is functional. The method, boiled down: as §2
The test system of assay [12] is Rattus norvegicus. Kind of assay: Effect after 30 mg/kg, po, on mean arterial blood pressure in conscious spontaneously hypertensive rats. The class given is functional. The method, boiled down: as §2
The test system of assay [13] is Rattus norvegicus. Kind of assay: Effect after 10 mg/kg, po, on heart rate in conscious spontaneously hypertensive rats. The class given is functional. The method, boiled down:
as §2

For assay [14], the target named is T1, Alpha-1A adrenergic receptor (Bos taurus, UniProt P18130).
T1 sequence (P18130 whole entry): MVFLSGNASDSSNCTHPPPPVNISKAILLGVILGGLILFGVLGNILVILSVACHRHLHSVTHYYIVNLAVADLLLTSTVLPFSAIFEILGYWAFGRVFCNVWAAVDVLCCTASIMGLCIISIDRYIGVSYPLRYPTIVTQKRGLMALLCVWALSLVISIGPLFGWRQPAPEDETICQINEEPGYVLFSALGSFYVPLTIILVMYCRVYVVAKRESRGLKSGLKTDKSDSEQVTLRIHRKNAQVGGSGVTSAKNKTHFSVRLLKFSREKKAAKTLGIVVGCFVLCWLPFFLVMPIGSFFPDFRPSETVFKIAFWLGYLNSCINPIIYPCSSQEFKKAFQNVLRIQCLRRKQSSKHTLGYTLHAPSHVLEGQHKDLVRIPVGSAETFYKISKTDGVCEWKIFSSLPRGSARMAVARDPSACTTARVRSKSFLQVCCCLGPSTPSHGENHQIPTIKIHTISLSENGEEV
Kind of assay: In Vitro Alpha-1 adrenergic receptor binding affinity on calf frontal cortex membrane preparation. The class given is tissue-based. The method, boiled down: as §1

The test system of assay [15] is Rattus norvegicus. Briefly: Effect after 25 mg/kg, po, on heart rate in conscious spontaneously hypertensive rats. The class given is functional. The method, boiled down:
as §2

Assay [16] concerns Rattus norvegicus. Kind of assay: Effect after 25 mg/kg, po, on mean arterial blood pressure in conscious spontaneously hypertensive rats. The class given is functional. In a few lines:
as §2

SMILES strings stand for the structures. The source made the active and inactive calls. No cut-off for these calls is given here.

Molecule `Cc1cc(C)c2c(c1)N(C)CC(C1=NCCN1)O2` (configuration not stated) gave a Ki in assay [1] greater than 1000 nM. In assay [2], the “Max delta MAP” value is “inactive” and the Variation entry was “inactive”. In [3], this molecule had a Ki of 12.4 nM.

With `Cc1ccc2c(c1)N(C)CC(C1=NCCN1)O2` (configuration not stated), the Ki in assay [1] is greater than 1000 nM; in assay [4], 1.99 nM; in assay [3], 70 nM. Besides, the “Max delta MAP” value in assay [5] is reported as -53 mmHg; in assay [6], -32 mmHg; in assay [11], -18 mmHg; in assay [12], -43 mmHg. Besides, the Variation is -28% in assay [5]; -175% in assay [6]; -10% in [7]; -23% in assay [9]; -37% in assay [10]; -10% in assay [11]. Moreover, the values for the Variation in assay [12] and in assay [13] were -23% and -3%, respectively. The “Max delta HR” value in [7] is given as -32 beats min-1; in assay [8], -127 beats min-1; in assay [9] it was -77 beats min-1; in assay [13], -11 beats min-1.

As to `CCCN1CC(C2=NCCN2)Oc2ccccc21` (configuration not stated), the figures for the Ki in assay [1], in assay [4] and in [3] were greater than 10000 nM, 160 nM and 132 nM, respectively. Further, the “Max delta MAP” value in assay [6] is listed as -26 mmHg. For the same molecule, the Variation in assay [6] is -14%; in assay [10], -27%. Moreover, in assay [8], the “Max delta HR” value is given as -90 beats min-1.

Take `CN1CC(C2=NCCN2)Oc2ccccc21` (configuration not stated): the Ki stood at 1100 nM in assay [14] and 74 nM in [3]. Moreover, the “Max delta HR” value was -97 beats min-1 in assay [15] and -148 beats min-1 in assay [8]. The Variation in assay [15] is reported as -26%; in assay [6] it was -21%; in [10], -44%; in assay [16], -36%. The “Max delta MAP” value in assay [6] is -36 mmHg; in assay [16], -65 mmHg.

For `c1ccc(CN2CC(C3=NCCN3)Oc3ccccc32)cc1` (configuration not stated), the values for the Ki in assay [1], in assay [4] and in assay [3] were 3500 nM, 1600 nM and 1300 nM, respectively. In addition, the “Max delta MAP” value in assay [6] is -4 mmHg. Moreover, the Variation in assay [6] is listed as -2%; in assay [10], -7%. Also, in [8], the “Max delta HR” value is -21 beats min-1.

One may read the Ki as the dissociation constant of the complex between target and ligand, obtained from inhibition or displacement. A low value points to a stronger hold on the target.

Source of the values: ChEMBL document CHEMBL1136789, “Synthesis and biological evaluation of new 2-(4,5-dihydro-1H-imidazol-2-yl)-3,4-dihydro-2H-1,4-benzoxazine derivatives” (J Med Chem, 2003).
